Measurements from ChEMBL document CHEMBL2062375, “Discovery of an orally efficacious inhibitor of anaplastic lymphoma kinase” (J Med Chem, 2012).
Activity calls are given as the source filed them. The calls are words filed in the database; no cut-off is given here.

How the values were obtained:
[1] = target: T1, ALK tyrosine kinase receptor (Homo sapiens, UniProt Q9UM73); test: Inhibition of human ALK cytoplasmic domain expressed in baculovirus using GST-PLCgamma as substrate preincubated for 15 mins before substrate addition measured after 1 hr by time resolved fluorescence assay
T1 sequence (Q9UM73 whole entry, the tested form may be a part): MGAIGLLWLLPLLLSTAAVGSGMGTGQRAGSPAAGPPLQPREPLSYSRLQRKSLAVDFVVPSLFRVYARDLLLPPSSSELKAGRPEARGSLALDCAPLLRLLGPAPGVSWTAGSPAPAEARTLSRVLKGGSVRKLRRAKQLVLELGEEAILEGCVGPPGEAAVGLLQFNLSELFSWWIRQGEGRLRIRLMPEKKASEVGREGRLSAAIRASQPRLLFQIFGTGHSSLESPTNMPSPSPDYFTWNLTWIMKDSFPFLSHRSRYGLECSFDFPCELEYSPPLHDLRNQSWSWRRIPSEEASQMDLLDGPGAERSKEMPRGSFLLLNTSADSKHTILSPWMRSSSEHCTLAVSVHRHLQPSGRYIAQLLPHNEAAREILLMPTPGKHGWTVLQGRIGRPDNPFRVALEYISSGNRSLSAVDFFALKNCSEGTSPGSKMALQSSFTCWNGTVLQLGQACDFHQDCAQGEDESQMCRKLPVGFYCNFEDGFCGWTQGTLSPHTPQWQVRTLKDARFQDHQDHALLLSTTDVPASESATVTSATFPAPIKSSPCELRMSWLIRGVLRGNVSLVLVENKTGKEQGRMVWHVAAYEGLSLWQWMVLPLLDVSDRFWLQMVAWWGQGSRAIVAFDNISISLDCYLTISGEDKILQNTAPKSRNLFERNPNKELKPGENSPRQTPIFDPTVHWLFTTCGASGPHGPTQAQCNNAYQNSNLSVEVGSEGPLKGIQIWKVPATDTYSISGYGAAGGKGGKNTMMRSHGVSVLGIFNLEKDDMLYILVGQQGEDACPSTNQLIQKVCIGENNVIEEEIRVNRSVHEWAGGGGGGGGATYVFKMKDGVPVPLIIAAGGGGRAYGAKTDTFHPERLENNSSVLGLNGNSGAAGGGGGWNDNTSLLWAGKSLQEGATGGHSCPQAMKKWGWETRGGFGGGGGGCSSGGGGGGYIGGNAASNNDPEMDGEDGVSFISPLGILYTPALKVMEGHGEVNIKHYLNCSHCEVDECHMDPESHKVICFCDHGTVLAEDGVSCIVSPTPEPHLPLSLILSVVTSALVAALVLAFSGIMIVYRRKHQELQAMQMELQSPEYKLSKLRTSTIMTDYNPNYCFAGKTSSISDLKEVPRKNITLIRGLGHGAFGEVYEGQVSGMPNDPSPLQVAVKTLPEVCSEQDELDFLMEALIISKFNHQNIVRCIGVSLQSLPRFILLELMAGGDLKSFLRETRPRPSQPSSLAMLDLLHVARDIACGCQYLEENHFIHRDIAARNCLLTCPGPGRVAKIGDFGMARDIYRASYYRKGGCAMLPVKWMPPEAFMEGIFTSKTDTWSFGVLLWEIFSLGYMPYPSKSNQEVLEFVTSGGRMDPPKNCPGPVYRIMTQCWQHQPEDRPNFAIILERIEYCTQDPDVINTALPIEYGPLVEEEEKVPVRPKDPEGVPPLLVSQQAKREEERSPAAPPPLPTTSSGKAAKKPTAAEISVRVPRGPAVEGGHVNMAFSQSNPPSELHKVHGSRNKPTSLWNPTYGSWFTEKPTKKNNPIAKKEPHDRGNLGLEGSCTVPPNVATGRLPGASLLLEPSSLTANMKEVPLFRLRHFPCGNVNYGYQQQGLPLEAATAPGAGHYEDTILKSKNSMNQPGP

[2] = target: T1, ALK tyrosine kinase receptor; test: Inhibition of ALK tyrosine phosphorylation in human Karpas-299 cells after 2 hrs in presence of mouse plasma; assay type: cell-based
Rattus norvegicus [3] = test: Ratio of AUC (0 to 12 h) at 10 mg/kg, po to AUC (0 to 12 h) at 100 mg/kg, po in rat; assay type: ADME, organism-based; conditions: in vivo
Summary of the method: (§1)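 Oral dose-escalation PK study in rats at 10, 30, 55 and 100 mg/kg. […] The ratio compares the 10 mg/kg value with the 100 mg/kg value.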

[4] = Cmax in rat at 100 mg/kg, po; assay type: ADME, organism-based; design: dose 100 mg/kg, route oral; conditions: in vivo
Summary of the method: (§2)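 Rat oral dose escalation at 10, 30, 55 and 100 mg/kg. Gavage at 5 mL/kg in 40% HPβCD after an overnight fast. Serial tail-vein blood was drawn into heparinized tubes. Plasma was protein-precipitated with acetonitrile and assayed by LC-MS/MS. Cmax and AUC0–12 were derived noncompartmentally; n = 2 at 10 mg/kg.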

[5] = AUC (0 to 12 hrs) in rat 10 mg/kg, po; assay type: ADME, organism-based; design: time < 12 hr, dose 10 mg/kg, route oral; conditions: plasma; summary of the method: as §2
Rattus norvegicus [6] = test: Ratio of Cmax at 10 mg/kg, po to Cmax at 100 mg/kg, po in rat; assay type: ADME, organism-based; conditions: in vivo; summary of the method: as §1
[7] = AUC (0 to 12 hrs) in rat 30 mg/kg, po; assay type: ADME, organism-based; design: time < 12 hr, dose 30 mg/kg, route oral; conditions: plasma; summary of the method: as §2
[8] = AUC (0 to 12 hrs) in rat 55 mg/kg, po; assay type: ADME, organism-based; design: time < 12 hr, dose 55 mg/kg, route oral; conditions: plasma; summary of the method: as §2
[9] = Cmax in rat at 30 mg/kg, po; assay type: ADME, organism-based; design: dose 30 mg/kg, route oral; conditions: in vivo; summary of the method: as §2
KARPAS-299 = test: Antitumor activity against human KARPAS299 cells expressing NPM-ALK xenografted in SCID mouse assessed as tumor stasis up to 100 mg/kg, po bid for 12 days; assay type: functional, organism-based; design: dose 100 mg/kg
[10] = Cmax in rat at 10 mg/kg, po; assay type: ADME, organism-based; design: dose 10 mg/kg, route oral; conditions: in vivo; summary of the method: as §2
[11] = AUC (0 to 12 hrs) in rat 100 mg/kg, po; assay type: ADME, organism-based; design: time < 12 hr, dose 100 mg/kg, route oral; conditions: plasma; summary of the method: as §2
[12] = Cmax in rat at 55 mg/kg, po; assay type: ADME, organism-based; design: dose 55 mg/kg, route oral; conditions: in vivo; summary of the method: as §2

Row | Structure (SMILES) | IC50 [1] [nM] | IC50 [2] [nM] | Ratio (Rattus norvegicus [3]) | Cmax [4] [ng/mL] | AUC(0-t) at 12 h [5] [ng·h/mL] | Ratio (Rattus norvegicus [6]) | AUC(0-t) at 12 h [7] [ng·h/mL] | AUC(0-t) at 12 h [8] [ng·h/mL] | Cmax [9] [ng/mL] | Activity (KARPAS-299) | Cmax [10] [ng/mL] | AUC(0-t) at 12 h [11] [ng·h/mL] | Cmax [12] [ng/mL]
1 | COc1c(Nc2ncc(Cl)c(N[C@H]3[C@@H](C(N)=O)[C@@H]4C=C[C@H]3C4)n2)ccc2c1CC[C@H](N1CCOCC1)CC2 | 35 | 120 |  |  |  |  |  |  |  |  |  |  | 
2 | CCN1C(=O)CCCc2c1ccc(Nc1ncc(Cl)c(N[C@H]3[C@@H](C(N)=O)[C@@H]4C=C[C@H]3C4)n1)c2OC |  | 45 | 2 | 1550 | 6020 | 2 | 11800 | 13800 | 1360 | Active | 925 | 14000 | 1450
